The source of these data is PMC10762718 (RSC Advances, 2024).

For the assay, the system named is MDA-MB-231 (human breast cancer) cells. Nature of the assay: MTT cell viability assay, MDA-MB-231. As to conditions: MDA-MB-231, 72 h, read-out: Cell viability (%) ±SD. The format is cell-based. Put shortly:
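MDA-MB-231 cells were grown as a monolayer in DMEM with 10% heat-inactivated FBS and 1% penicillin-streptomycin at 37 °C in humidified CO2, subcultured every third day with trypsin-EDTA, and used before passage 8. Cells were exposed 72 h to 10, 25 and 50 μM. Medium was removed, MTT added for 3 h at 37 °C, formazan dissolved in DMSO and read at 595 nm. Viability is relative to untreated control, triplicates, ±SD. IC50 comes from the viability-versus-concentration plot.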
(Tetrazolium assays rely on reduction of a dye to a coloured formazan, in cell work by metabolically active cells.)
Consider `CC(=O)OC[C@@H]1O[C@H](n2cc(Cn3ccc4nc(-c5ccc(C)cc5)cc(=O)n43)nn2)[C@@H](OC(C)=O)[C@H](OC(C)=O)[C@H]1OC(C)=O` (stereo in doubt) [Compound 22, (2S,3S,4R,5S,6S)-2-(Acetoxymethyl)-6-(4-((7-oxo-5-(p-tolyl)pyrazolo[1,5-a]pyrimidin-1(7H)-yl)methyl)-1H-1,2,3-triazol-1-yl)tetrahydro-2H-pyran-3,4,5-triyl triacetate], for which the viability (in general, a read-out of living cells in per cent, often relative to untreated cells) at 10 µM worked out at 92.4 ± 5.38%; the viability at 25 µM is 87.5 ± 6.74%; the viability at 50 µM stood at 85.4 ± 4.16%.

On to `CC(=O)OC[C@@H]1O[C@H](n2cc(Cn3ccc4nc(-c5ccc(Br)cc5)cc(=O)n43)nn2)[C@@H](OC(C)=O)[C@H](OC(C)=O)[C@H]1OC(C)=O` (stereo in doubt) [Compound 24, (2S,3S,4R,5S,6S)-2-(Acetoxymethyl)-6-(4-((5-(4-bromophenyl)-7-oxopyrazolo[1,5-a]pyrimidin-1(7H)-yl)methyl)-1H-1,2,3-triazol-1-yl)tetrahydro-2H-pyran-3,4,5-triyl triacetate], for which the viability at 10 µM was 100 ± 8.01%, the viability at 25 µM worked out at 100 ± 8.93% and the viability at 50 µM was 98.5 ± 2.89%.

As to `CC(=O)OC[C@@H]1O[C@H](n2cc(Cn3ccc4nc(-c5ccc(Cl)cc5)cc(=O)n43)nn2)[C@@H](OC(C)=O)[C@H](OC(C)=O)[C@H]1OC(C)=O` (stereo in doubt) [Compound 25, (2S,3S,4R,5S,6S)-2-(Acetoxymethyl)-6-(4-((5-(4-chlorophenyl)-7-oxopyrazolo[1,5-a]pyrimidin-1(7H)-yl)methyl)-1H-1,2,3-triazol-1-yl)tetrahydro-2H-pyran-3,4,5-triyl triacetate], the viability at 10 µM was 98.6 ± 2.25%, the viability at 25 µM amounted to 93.2 ± 1.96% and the viability at 50 µM stood at 86.2 ± 9.22%.

For the compound `CC(=O)OC[C@@H]1O[C@H](n2cc(Cn3ccc4nc(-c5ccc(C(F)(F)F)cc5)cc(=O)n43)nn2)[C@@H](OC(C)=O)[C@H](OC(C)=O)[C@H]1OC(C)=O` (stereo in doubt) [Compound 27, (2S,3S,4R,5S,6S)-2-(Acetoxymethyl)-6-(4-((7-oxo-5-(4-(trifluoromethyl)phenyl)pyrazolo[1,5-a]pyrimidin-1(7H)-yl)methyl)-1H-1,2,3-triazol-1-yl)tetrahydro-2H-pyran-3,4,5-triyl triacetate], the viability at 10 µM stood at 93.2 ± 8.51%, the viability at 25 µM turned out to be 89.8 ± 8.75% and the viability at 50 µM amounted to 74.8 ± 7.02%.

With `CC(=O)OC[C@@H]1O[C@H](n2cc(Cn3ccc4nc(-c5ccc(C(C)C)cc5)cc(=O)n43)nn2)[C@@H](OC(C)=O)[C@H](OC(C)=O)[C@H]1OC(C)=O` (stereo in doubt) [Compound 28, (2S,3S,4R,5S,6S)-2-(Acetoxymethyl)-6-(4-((5-(4-isopropylphenyl)-7-oxopyrazolo[1,5-a]pyrimidin-1(7H)-yl)methyl)-1H-1,2,3-triazol-1-yl)tetrahydro-2H-pyran-3,4,5-triyl triacetate], the viability at 10 µM was 102 ± 8.51%, the viability at 25 µM was found to be 99.1 ± 3.51% and the viability at 50 µM turned out to be 69.5 ± 17.7%.

Consider `CC(=O)OC[C@@H]1O[C@H](n2cc(Cn3ccc4nc(-c5ccc6ccccc6c5)cc(=O)n43)nn2)[C@@H](OC(C)=O)[C@H](OC(C)=O)[C@H]1OC(C)=O` (stereo in doubt) [Compound 29, (2S,3S,4R,5S,6S)-2-(Acetoxymethyl)-6-(4-((5-(naphthalen-2-yl)-7-oxopyrazolo[1,5-a]pyrimidin-1(7H)-yl)methyl)-1H-1,2,3-triazol-1-yl)tetrahydro-2H-pyran-3,4,5-triyl triacetate], for which the viability at 10 µM was 89.1 ± 4.09%, the viability at 25 µM was 81.5 ± 2.58% and the viability at 50 µM was found to be 88.4 ± 7.36%.

Turning to `CC(=O)OC[C@@H]1O[C@H](n2cc(Cn3ccc4nc(-c5ccc(C)cc5)cc(=O)n43)nn2)[C@@H](OC(C)=O)[C@H](OC(C)=O)[C@@H]1OC(C)=O` (stereo in doubt) [Compound 31, (2S,3R,4R,5S,6S)-2-(Acetoxymethyl)-6-(4-((7-oxo-5-(p-tolyl)pyrazolo[1,5-a]pyrimidin-1(7H)-yl)methyl)-1H-1,2,3-triazol-1-yl)tetrahydro-2H-pyran-3,4,5-triyl triacetate], the viability at 10 µM turned out to be 81.7 ± 8.36%, the viability at 25 µM was found to be 88.5 ± 6.73% and the viability at 50 µM came out at 78.8 ± 10.4%.

For the compound `COc1ccc(-c2cc(=O)n3c(ccn3Cc3cn([C@H]4O[C@@H](COC(C)=O)[C@@H](OC(C)=O)[C@@H](OC(C)=O)[C@@H]4OC(C)=O)nn3)n2)cc1` (stereo in doubt) [Compound 32, (2S,3R,4R,5S,6S)-2-(Acetoxymethyl)-6-(4-((5-(4-methoxyphenyl)-7-oxopyrazolo[1,5-a]pyrimidin-1(7H)-yl)methyl)-1H-1,2,3-triazol-1-yl)tetrahydro-2H-pyran-3,4,5-triyl triacetate], the viability at 10 µM stood at 92.5 ± 9.39%, the viability at 25 µM came out at 86.2 ± 8.63% and the viability at 50 µM was 72.5 ± 6.24%.

`CC(=O)OC[C@@H]1O[C@H](n2cc(Cn3ccc4nc(-c5ccc(Cl)cc5)cc(=O)n43)nn2)[C@@H](OC(C)=O)[C@H](OC(C)=O)[C@@H]1OC(C)=O` (stereo in doubt) [Compound 34, (2S,3R,4R,5S,6S)-2-(Acetoxymethyl)-6-(4-((5-(4-chlorophenyl)-7-oxopyrazolo[1,5-a]pyrimidin-1(7H)-yl)methyl)-1H-1,2,3-triazol-1-yl)tetrahydro-2H-pyran-3,4,5-triyl triacetate]: the viability at 10 µM turned out to be 78.5 ± 2.43%, the viability at 25 µM stood at 76.8 ± 2.43% and the viability at 50 µM was 73 ± 2.62%.

As for `CC(=O)OC[C@@H]1O[C@H](n2cc(Cn3ccc4nc(-c5ccc(F)cc5)cc(=O)n43)nn2)[C@@H](OC(C)=O)[C@H](OC(C)=O)[C@@H]1OC(C)=O` (stereo in doubt) [Compound 35, (2S,3R,4R,5S,6S)-2-(Acetoxymethyl)-6-(4-((5-(4-fluorophenyl)-7-oxopyrazolo[1,5-a]pyrimidin-1(7H)-yl)methyl)-1H-1,2,3-triazol-1-yl)tetrahydro-2H-pyran-3,4,5-triyl triacetate], the viability at 10 µM was 82.4 ± 9.97%, the viability at 25 µM turned out to be 78.6 ± 10.1% and the viability at 50 µM is 75.3 ± 6.17%.

`CC(=O)OC[C@@H]1O[C@H](n2cc(Cn3ccc4nc(-c5ccc(C(C)C)cc5)cc(=O)n43)nn2)[C@@H](OC(C)=O)[C@H](OC(C)=O)[C@@H]1OC(C)=O` (stereo in doubt) [Compound 37, (2S,3R,4R,5S,6S)-2-(Acetoxymethyl)-6-(4-((5-(4-isopropylphenyl)-7-oxopyrazolo[1,5-a]pyrimidin-1(7H)-yl)methyl)-1H-1,2,3-triazol-1-yl)tetrahydro-2H-pyran-3,4,5-triyl triacetate]: the viability at 10 µM was 85.2 ± 3.5%, the viability at 25 µM worked out at 80.5 ± 8.96% and the viability at 50 µM was 78.7 ± 2.56%.

For `CC(=O)OC[C@@H]1O[C@H](n2cc(Cn3ccc4nc(-c5ccc6ccccc6c5)cc(=O)n43)nn2)[C@@H](OC(C)=O)[C@H](OC(C)=O)[C@@H]1OC(C)=O` (stereo in doubt) [Compound 38, (2S,3R,4R,5S,6S)-2-(Acetoxymethyl)-6-(4-((5-(naphthalen-2-yl)-7-oxopyrazolo[1,5-a]pyrimidin-1(7H)-yl)methyl)-1H-1,2,3-triazol-1-yl)tetrahydro-2H-pyran-3,4,5-triyl triacetate], the viability at 10 µM came to 92 ± 8.31%, the viability at 25 µM was 89.6 ± 9.91% and the viability at 50 µM came to 67.7 ± 10.8%.

As to `CC(=O)OC[C@@H]1O[C@H](n2cc(Cn3ccc4nc(-c5ccc6c(c5)OCO6)cc(=O)n43)nn2)[C@@H](OC(C)=O)[C@H](OC(C)=O)[C@@H]1OC(C)=O` (stereo in doubt) [Compound 39, (2S,3R,4R,5S,6S)-2-(Acetoxymethyl)-6-(4-((5-(benzo[d][1,3]dioxol-5-yl)-7-oxopyrazolo[1,5-a]pyrimidin-1(7H)-yl)methyl)-1H-1,2,3-triazol-1-yl)tetrahydro-2H-pyran-3,4,5-triyl triacetate], the viability at 10 µM amounted to 101 ± 9.67%, the viability at 25 µM is 98.25 ± 0.34% and the viability at 50 µM is 97.5 ± 1.88%.

As to `CC(=O)OC[C@H]1O[C@H](n2cc(Cn3ccc4nc(-c5ccc(C)cc5)cc(=O)n43)nn2)[C@@H](OC(C)=O)[C@@H](OC(C)=O)[C@@H]1OC(C)=O` [Compound 40, (2R,3R,4S,5S,6S)-2-(Acetoxymethyl)-6-(4-((7-oxo-5-(p-tolyl)pyrazolo[1,5-a]pyrimidin-1(7H)-yl)methyl)-1H-1,2,3-triazol-1-yl)tetrahydro-2H-pyran-3,4,5-triyl triacetate], the viability at 10 µM stood at 99 ± 7.7%, the viability at 25 µM was determined as 92.8 ± 7.09% and the viability at 50 µM turned out to be 91.7 ± 9.12%.

Regarding `CC(=O)OC[C@H]1O[C@H](n2cc(Cn3ccc4nc(-c5ccc(Br)cc5)cc(=O)n43)nn2)[C@@H](OC(C)=O)[C@@H](OC(C)=O)[C@@H]1OC(C)=O` [Compound 42, (2R,3R,4S,5S,6S)-2-(Acetoxymethyl)-6-(4-((5-(4-bromophenyl)-7-oxopyrazolo[1,5-a]pyrimidin-1(7H)-yl)methyl)-1H-1,2,3-triazol-1-yl)tetrahydro-2H-pyran-3,4,5-triyl triacetate], the viability at 10 µM was 81.3 ± 7.65%, the viability at 25 µM was found to be 78.5 ± 6.58% and the viability at 50 µM worked out at 75.5 ± 8.45%.

Take `CC(=O)OC[C@H]1O[C@H](n2cc(Cn3ccc4nc(-c5ccc(Cl)cc5)cc(=O)n43)nn2)[C@@H](OC(C)=O)[C@@H](OC(C)=O)[C@@H]1OC(C)=O` [Compound 43, (2R,3R,4S,5S,6S)-2-(Acetoxymethyl)-6-(4-((5-(4-chlorophenyl)-7-oxopyrazolo[1,5-a]pyrimidin-1(7H)-yl)methyl)-1H-1,2,3-triazol-1-yl)tetrahydro-2H-pyran-3,4,5-triyl triacetate]: the viability at 10 µM came out at 99.5 ± 10.2%, the viability at 25 µM is 95.2 ± 10.6% and the viability at 50 µM worked out at 71.4 ± 10.5%.
